Bioassay records deposited in PubChem BioAssay by several laboratories.
LMPTP inh – LMPTP phosphatase inhibitors, primary screen, biochemical, fluorescence intensity, uHTS. Low molecular weight phosphotyrosine protein phosphatase (Homo sapiens), P24666. recombinant LMPTP-A, OMFP fluorogenic substrate. inhibition, % at 20 µM. 360,000 tested, 0.22% active. AID 651560, 2012;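 active = compounds that cut the enzyme signal by at least half of the control window in the single-dose screen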;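 also: plate controls were DMSO wells with enzyme plus substrate for no effect and substrate without enzyme for full effect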
Target sequence (P24666 whole entry, looked up): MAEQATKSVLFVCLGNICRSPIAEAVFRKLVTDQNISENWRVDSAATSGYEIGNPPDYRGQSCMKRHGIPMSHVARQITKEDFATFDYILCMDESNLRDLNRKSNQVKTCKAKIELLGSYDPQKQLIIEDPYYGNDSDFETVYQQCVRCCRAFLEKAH
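Test system – LMPTP-A phosphatase enzyme · Quantity – 0.625 nM LMPTP-A final · Reagent – OMFP substrate, 400 µM final · Dosing – one test concentration per compound, 20 µM, with 3% DMSO overall · Timing – 50 min enzyme reaction at room temperature, protected from light · Detection – fluorescence intensity · Controls – substrate-only low control, DMSO enzyme-plus-substrate high control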
STEP inh – STEP phosphatase inhibitors, primary screen, biochemical, fluorescence intensity, uHTS; Tyrosine-protein phosphatase non-receptor type 5 (Homo sapiens), P54829; recombinant STEP, OMFP fluorogenic substrate; inhibition, % at 20 µM; 360,000 tested, 0.25% active;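 active = inhibition at 20 µM, scaled per plate between control wells, above about 37%, limit read from the data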;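 also: 0% = DMSO with enzyme and substrate and 100% = substrate only without enzyme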
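System: STEP (striatal-enriched tyrosine phosphatase) enzyme, cell-free; medium: Bis-Tris pH 6.0 buffer with DTT, detergent; dosing: 20 µM, 1% DMSO; times: reaction 20 min, ambient temperature; detection: fluorescence, 480/540 nm; read-out basis: normalized % inhibition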
rCAG binder – binders of r(CAG) RNA repeats, primary screen, biochemical, fluorescence. r(CAG) RNA repeat, TO-PRO-1 dye displacement fluorescence. inhibition, % at 3 µM. 370,000 tested, 1.3% active;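 active = inhibition above the plate cutoff, the mean of all test compounds on that plate plus 3 SD, cut at about 35% in these data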;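 also: 0% = DMSO alone and 100% = 100 µM mitoxantrone as full dye displacement; higher means more dye released from RNA so lower well fluorescence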
Scp-1 inhibitor – Scp-1 phosphatase inhibitors, primary screen, biochemical, colorimetric, uHTS | 340,000 tested, 0.88% active | inhibition, % at 20 µM | Recombinant Scp1, phosphopeptide, malachite green phosphate absorbance;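 active = inhibition above about 50% at 20 µM, limit read from the data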;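 also: plate controls were DMSO wells with enzyme for no effect and wells lacking enzyme for full effect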
Target sequence (Q9GZU7 76-261 limits assumed): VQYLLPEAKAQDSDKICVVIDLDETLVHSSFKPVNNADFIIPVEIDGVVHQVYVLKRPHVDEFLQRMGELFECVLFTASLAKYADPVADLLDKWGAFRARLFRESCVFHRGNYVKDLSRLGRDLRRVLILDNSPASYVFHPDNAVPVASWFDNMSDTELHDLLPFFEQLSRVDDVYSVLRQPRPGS
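Test system: SCP-1 phosphatase catalytic domain, residues 76-261; measured by: colorimetric phosphate reagent with accelerator and stabiliser, absorbance at 630 nm; timing: enzyme reaction 45 min at room temperature, colour 5 min, stabilisation 30 min; also added: Phosphorylated 17-residue peptide substrate; compound dosing: one concentration, 20 µM, with 1.0% DMSO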
NadD inh – inhibitors of S. aureus NadD, primary screen, biochemical, colorimetric, uHTS; Nicotinate-nucleotide adenylyltransferase NadD (Staphylococcus aureus N315); purified NadD enzyme, colorimetric absorbance read-out; 360,000 tested, 0.78% active; inhibition, % at 20 µM; in the data active = inhibition above about 26%
Scp1 confirm – Scp-1 phosphatase inhibitors, retest, confirmation, biochemical, colorimetric, single concentration; AID 540281, 2011; shares compounds with Scp-1 inhibitor; inhibition, % at 20 µM; recombinant SCP-1 catalytic domain, phosphate release, malachite green absorbance; 2,500 tested, 61% active;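 also: plate controls were DMSO with enzyme for no effect and buffer wells lacking enzyme for full effect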
MG interference – colorimetric readout interference by compounds, confirmation, artefact control for Scp-1 inhibitor project, biochemical, single concentration; Colorimetric interference counterscreen, malachite green absorbance 630 nm; shares compounds with Scp-1 inhibitor; apparent inhibition (interference), % at 20 µM; 2,500 tested, under 10 active;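 also: compounds added after enzyme reaction finished so only phosphate colour detection is probed; plate controls were DMSO wells with completed Scp-1 reaction for no effect and substrate wells lacking enzyme for full effect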
Scp-1 Tm shift – Scp-1 binding by thermal shift, confirmation, orthogonal assay for Scp-1 inhibitor project, biophysical, differential scanning fluorimetry. shares compounds with Scp-1 inhibitor. Recombinant SCP1, Sypro Orange thermal shift Tm. thermal shift relative to vanadate control, % at 40 µM. 1,500 tested, 25% active;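 active = substances whose mean melting-temperature shift, as a percentage of the reference inhibitor's shift, reaches about 5.3%, limit read from the data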;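 also: 0% = Tm of DMSO wells and 100% = Tm with sodium orthovanadate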
Numbers without * were called inactive; ! = not active in a repeat. A selection: hits, their analogues and other compounds. The true share with any hit is near 2.6%.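 The calls were made as follows, unless noted: active = inhibition of at least 30% at 20 µM; inactive = the rest.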

`CC(C)NC1(c2ccccc2)CCCCC1` gave rCAG binder 4.
Screening COP(=O)(C(=O)Nc1ccccc1)C(CC(C)C)NC(=O)OCc1ccccc1 (stereo not given) returned rCAG binder 0.
Screening O=C(O)c1cc2ccccc2n1C1CCN(Cc2ccccc2)CC1 returned rCAG binder 7.
`O=C(NCCN1CCC2(CC1)C(=O)NCN2c1ccccc1)c1ccccc1C(F)(F)F` gave rCAG binder 1.
For Cc1ccccc1N1C(=O)NC(=O)/C(=C\c2ccc3c(c2)CCCN3Cc2ccccc2)C1=O the results were LMPTP inh 3, STEP inh -6, rCAG binder 5, Scp-1 inhibitor -5 and NadD inh 39*.
O=C(O)CCn1cc(C=C2C(=O)NC(=S)NC2=O)c(-c2cc3ccccc3oc2=O)n1 was read as LMPTP inh 0, STEP inh 2, rCAG binder 5, Scp-1 inhibitor 87*, NadD inh 2, Scp1 confirm 69*, MG interference -9 and Scp-1 Tm shift -9.
`COc1ccc(CCN)cc1O` gave LMPTP inh -3, STEP inh -4, rCAG binder 2, Scp-1 inhibitor -14 and NadD inh -4.
`Cc1ccc(C(=O)Nc2ccc(Cl)cc2C(=O)c2ccccc2)cc1` gave LMPTP inh 3, STEP inh 1, rCAG binder 3, Scp-1 inhibitor -8 and NadD inh -4.
For CCN(CC)P(c1n(C)cc[n+]1C)N(CC)CC the results were LMPTP inh 0, STEP inh 4, rCAG binder 1, Scp-1 inhibitor 99*, NadD inh 19, Scp1 confirm 83*, MG interference -11 and Scp-1 Tm shift -26.
Screening Cc1ccc(/C=C2\C(=O)NC(=S)N(c3ccc(F)cc3)C2=O)s1 returned LMPTP inh 0, STEP inh 0, rCAG binder 28, Scp-1 inhibitor 5 and NadD inh 32*.
`COc1ccc(Cn2c(O)c(/C=N/NC(=O)c3ccccc3)c(=O)[nH]c2=O)cc1` gave LMPTP inh 1, STEP inh 0, rCAG binder 30, Scp-1 inhibitor -11 and NadD inh 0.
Screening N#CCC[C@H]1CC[C@]2(CCCN(Cc3ccccn3)C2)O1 returned rCAG binder 2.
O=C1NC(=S)NC(=O)C1=Cc1ccc2c(c1)CCN2CCCCl was read as LMPTP inh 77*, STEP inh 60*, Scp-1 inhibitor 91* and NadD inh 53*.
`C[Se]C[C@@H](N)C(=O)O` gave LMPTP inh 0, STEP inh -1, rCAG binder 5, Scp-1 inhibitor 68*, NadD inh -3, Scp1 confirm 31*, MG interference -11 and Scp-1 Tm shift -23.
`CCOC(=O)C1(c2ccccc2)Oc2ccccc2C(c2ccc(OC)cc2)=C1C(=O)OC` (stereo not given) gave LMPTP inh 2, STEP inh 0, rCAG binder 5, Scp-1 inhibitor 97*, NadD inh -2, Scp1 confirm 1 and MG interference -18.
For O=P(NS(=O)(=O)c1ccccc1)(Oc1ccccc1)Oc1ccccc1 the results were LMPTP inh -2, STEP inh 2, rCAG binder 30, Scp-1 inhibitor -7 and NadD inh 0.
COC(=O)C1(N(C)c2ccccc2)CCN(Cc2ccccc2)CC1 was read as rCAG binder 0.
For Cc1cc(/C=C2\C(=O)NC(=O)N(c3ccc(Cl)cc3)C2=O)c(C)n1-c1cccc(C(=O)O)c1 the results were LMPTP inh 1, STEP inh 13, rCAG binder 27, Scp-1 inhibitor 52*, NadD inh 5, Scp1 confirm 51*, MG interference -4 and Scp-1 Tm shift 6.9*.
For COc1ccccc1/C=C1\C(=O)NC(=S)N(c2ccccc2)C1=O the results were LMPTP inh -2, STEP inh 0, rCAG binder 18, Scp-1 inhibitor 15 and NadD inh 2.
`CCn1nc(/C=C/c2ccccc2)nc2c(=O)n(C)c(=O)nc1-2` gave LMPTP inh 62*, STEP inh 69*, rCAG binder -2, Scp-1 inhibitor -9 and NadD inh 1.
`O=C(O)CCn1cc(C=C2C(=O)NC(=S)NC2=O)c(-c2ccccc2)n1` gave LMPTP inh -3, STEP inh 5, rCAG binder -1, Scp-1 inhibitor 21 and NadD inh 2.
Screening Cc1cc(/C=C2\C(=O)NC(=O)N(c3ccc(Br)cc3)C2=O)c(C)n1-c1cc(C(=O)O)cc(C(=O)O)c1 returned LMPTP inh 5, STEP inh 6, rCAG binder 31, Scp-1 inhibitor 60*, NadD inh -1, Scp1 confirm 42*, MG interference -16 and Scp-1 Tm shift -1.
Screening O=C1NC(=O)N(c2ccccc2F)C(=O)/C1=C/c1ccc(Sc2nc3ccccc3[nH]2)o1 returned LMPTP inh 8, STEP inh 2, rCAG binder 46*, Scp-1 inhibitor 9 and NadD inh 45*.
c1cncc(-c2ccc3n2Cc2cnnn2-c2ccccc2-3)c1 was read as rCAG binder -2.
For CCc1ccc(N2C(=O)NC(=O)/C(=C/c3cccn3CCOc3ccc(C(C)CC)cc3)C2=O)cc1 (stereo not given) the results were LMPTP inh 0, STEP inh 1, rCAG binder 6, Scp-1 inhibitor -3 and NadD inh 5.
`O=C1NC(=O)N(Cc2ccc(F)cc2)C(=O)/C1=C\c1ccc(N2CCCC2)cc1` gave LMPTP inh 11, STEP inh -1, rCAG binder 17, Scp-1 inhibitor -5 and NadD inh 33*.
